Our source for the Km values is paper PMC10432377 (Journal of Applied Glycoscience, 2023).

Holding throughout (type): biochemical, Lacticaseibacillus casei
What all share (settings): 80 mM sodium acetate pH 4.0, 37 °C

The subject of assay [1] is LBCZ_0230. Nature of the assay: D-galactose release, L-arabinose/D-galactose assay kit. In outline: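 Recombinant C-terminally His6-tagged enzyme was expressed in E. coli BL21(DE3) and Ni²⁺-affinity purified. Lacto-N-biose I or galacto-N-biose at 0.1-2 mM was reacted with enzyme at 37 °C for 10 min. Reactions were stopped at 80 °C for 3 min and D-galactose was quantified. Km came from Michaelis-Menten nonlinear regression, as mean ± SD of three independent experiments.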

The subject of assay [2] is LBCZ_0230. The assay is described as follows: o-nitrophenol release, A400. In outline:
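The enzyme was C-terminally His6-tagged, expressed in E. coli BL21(DE3) and purified on Ni²⁺ affinity. Protein was quantified by amino acid analysis. o-Nitrophenyl β-D-galactopyranoside at 0.05-1 mM was incubated with enzyme at 37 °C for 10 min and stopped with 1 M Na₂CO₃. Released o-nitrophenol was read at A400. Km was fitted by nonlinear Michaelis-Menten regression from three independent experiments (mean ± SD).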

In assay [3] the test system is LBCZ_0230. The assay is described as follows: p-nitrophenol release, A400. The gist of the method: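 Purified recombinant His6-tagged enzyme (E. coli BL21(DE3), Ni²⁺ column) was assayed on p-nitrophenyl β-D-galactopyranoside over 0.0125-0.5 mM. Incubation ran at 37 °C for 10 min and was quenched with 1 M Na₂CO₃. p-Nitrophenol was measured at A400. Km was obtained by nonlinear Michaelis-Menten fitting, as mean ± SD of three independent experiments.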

Structures are written as SMILES.

By Km is commonly meant the concentration of substrate that gives half-maximal velocity. Consider `CC(=O)N[C@H]1C(O)O[C@H](CO)[C@H](O)[C@@H]1O[C@@H]1O[C@H](CO)[C@H](O)[C@H](O)[C@H]1O` (stereo partly shown) [GNB], for which the Km in the assay on LBCZ_0230 [1] was 707 ± 18 µM.
`CC(=O)N[C@H]1C(O)O[C@H](CO)[C@@H](O)[C@@H]1O[C@@H]1O[C@H](CO)[C@H](O)[C@H](O)[C@H]1O` (stereo partly shown) [LNB]: the Km in the assay on LBCZ_0230 [1] came out at 238 ± 5 µM.
Consider `O=[N+]([O-])c1ccccc1O[C@@H]1O[C@H](CO)[C@H](O)[C@H](O)[C@H]1O` [oNPGal], for which the Km with LBCZ_0230 [2] turned out to be 50.1 ± 2.3 µM.
For `O=[N+]([O-])c1ccc(O[C@@H]2O[C@H](CO)[C@H](O)[C@H](O)[C@H]2O)cc1` [pNPGal], the Km in the assay with LBCZ_0230 [3] was found to be 20.9 ± 1.3 µM.
